# Measurements taken from PubChem BioAssay AID651560 (Sanford-Burnham Center for Chemical Genomics, 2012).
# About 820 (0.23%) of roughly 360,000 compounds were called active. The sample holds actives, similar compounds and a random draw of the others, so the mix is not that of the screen.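 Rule for the calls: active = compounds that cut the enzyme signal by at least half of the control window in the single-dose screen; inactive = the rest.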
# Molecular target: Low molecular weight phosphotyrosine protein phosphatase (Homo sapiens) (UniProt P24666)
# Sequence (P24666 whole entry, looked up): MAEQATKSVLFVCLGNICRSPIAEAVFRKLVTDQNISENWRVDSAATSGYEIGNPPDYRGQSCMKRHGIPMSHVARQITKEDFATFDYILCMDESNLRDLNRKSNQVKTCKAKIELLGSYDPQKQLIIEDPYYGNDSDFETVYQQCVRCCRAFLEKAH
# Assay: LMPTP phosphatase inhibitors, primary screen, biochemical, fluorescence intensity, uHTS (AID 651560);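 note: plate controls were DMSO wells with enzyme plus substrate for no effect and substrate without enzyme for full effect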
# Details: recombinant LMPTP-A, OMFP fluorogenic substrate, at 20 µM, hits give high values
# How it was run: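 Test system: LMPTP-A phosphatase enzyme. Amount: LMPTP-A at 0.625 nM final in the reaction. Reagent: OMFP substrate, 400 µM final. Times: 50 min at room temperature. Signal: endpoint fluorescence intensity from OMFP dephosphorylation. Read-out basis: % inhibition. Benchmarks: no-enzyme and uninhibited controls.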
row,Compound,inhibition
1,O=C1COc2c1ccc(O)c2O,2.2% (inactive)
2,O=C(CSc1ccc(-c2ccccn2)nn1)Nc1ccccc1,0.337% (inactive)
3,Cn1c2ccccc2c(=O)c2c(=O)n(Cc3ccco3)c(COc3ccccc3)nc21,69% (active)
4,CCn1ccnc1CNC(=O)CC1C(=O)NCCN1Cc1ccc(F)cc1Cl (configuration not stated),1.38% (inactive)
5,FC(F)(F)c1ccc2c3n(nc2c1)CCN=C3c1ccc(Cl)cc1,-0.582% (inactive)
6,CCN1CCN(c2ccc(S(=O)(=O)N3CCCCC3)cc2NC(=O)Cc2c(Cl)cccc2Cl)CC1,1.2% (inactive)
7,CCCNS(=O)(=O)c1ccc(CCC(=O)NCc2cccnc2)cc1,-0.651% (inactive)
8,O=S(=O)(c1ccc(Cl)cc1)N1CCCN(c2ccc(C(F)(F)F)cn2)CC1,2.43% (inactive)
9,O=C(O)c1ccccc1OCc1ccccc1Cl,-0.307% (inactive)
10,O=C(COC(=O)c1ccc([N+](=O)[O-])o1)NC12CC3CC(CC(C3)C1)C2,1.22% (inactive)
11,CCOc1ccc(N(CC(=O)NC2CCCCCC2)S(=O)(=O)c2c(C)[nH]c(=O)[nH]c2=O)cc1,-1.41% (inactive)
12,CCC(C)Cn1c(O)cc2nn(-c3nc4ccccc4s3)c(=O)c-2c1C (configuration not stated),52.5% (active)
13,CC1C(=O)N(Cc2cn(CC3CCCCC3)nn2)CCS(=O)(=O)N1Cc1ccc(-c2cccc(N(C)C)c2)cc1 (configuration not stated),2.27% (inactive)
14,O=C(Nc1cccnc1)c1cc2cc(Br)ccc2oc1=O,45.7% (inactive)
15,Cn1c(=O)c(=O)n(C)c2cc(S(=O)(=O)CCC(=O)N3CCCCC3)ccc21,-0.491% (inactive)
16,CC(CO)NCC12CC3CC(CC(C3)C1)C2 (configuration not stated),-1.02% (inactive)
17,O=C(COC(=O)C1CCCCC1)Nc1ccc([N+](=O)[O-])cc1,0.534% (inactive)
18,O=S(=O)(c1ccc(F)cc1)N1CCN(C(=S)NCc2ccco2)CC1,0.0562% (inactive)
19,O=C(Cn1cnc2c(nnn2-c2ccccc2)c1=O)N1CCC(Cc2ccccc2)CC1,1.23% (inactive)

row,Compound,inhibition
1,CCN(CCn1cccn1)Cc1cn[nH]c1-c1ccc(OC)cc1F,-1.15% (inactive)
2,Cc1ccc(S(=O)(=O)N[C@@H](Cc2ccccc2)C(=O)N2CCC(C(=O)N[C@H](C(=O)O)C(C)O)CC2)cc1 (some centres not stated),-1.25% (inactive)
3,COc1ccc(Br)cc1/C=N/Nc1ccc(S(=O)(=O)Nc2ccccc2C(=O)O)cc1[N+](=O)[O-],71.1% (active)
4,C[C@H](CO)N1C[C@H](C)[C@@H](CN(C)S(=O)(=O)c2ccc(Oc3ccccc3)cc2)OCc2cn(nn2)CCCC1=O,-0.314% (inactive)
5,O=C(Nc1cc(S(=O)(=O)N2CCOCC2)ccc1N1CCOCC1)c1c(F)cccc1Cl,-0.613% (inactive)
6,CC1CCCC(C)N1C(=O)COC(=O)c1ccccc1C(=O)c1ccccc1 (configuration not stated),-1.53% (inactive)
7,O=C(Nc1cccc(Cl)c1)C1CCCN(c2cnccn2)C1 (configuration not stated),-0.511% (inactive)
8,COc1ccc(C#Cc2c(-c3ccc(OC)cc3)oc3ccc(-c4ccc5c(c4)OCO5)cc23)cc1,0.696% (inactive)
9,COc1ccc(CCNc2ncnc3c2nnn3Cc2ccccc2)cc1,1.88% (inactive)
10,CCOC1=C2CN(S(=O)(=O)c3ccc(C)cc3)[C@H](c3cccs3)C[C@H]2[C@H]2C(=O)N(c3ccccc3)C(=O)[C@H]2C1,0.231% (inactive)
11,COC(=O)c1ccc(C23CC4(C2)[C@H](CN(Cc2cccnc2)[C@@H]4c2ccccc2)C3c2ccc(Cl)nc2)cc1 (some centres not stated),8.71% (inactive)
12,C[C@H](CO)N1C[C@H](C)[C@H](CN(C)C(=O)Nc2ccc3c(c2)OCO3)Oc2ncc(Br)cc2C1=O,-2.87% (inactive)
13,Cc1csc(NC(=O)CSc2nnc(-c3cccnc3)o2)n1,-0.391% (inactive)
14,Cc1c(Nc2nc3ccccc3nc2NS(=O)(=O)c2cccs2)c(=O)n(-c2ccccc2)n1C,-0.947% (inactive)
15,O=C(Cn1c(=O)n(Cc2ccco2)c(=O)c2ccccc21)NCC1CCCO1 (configuration not stated),-0.056% (inactive)
16,O=C(NCc1ccc2c(c1)OCO2)c1sccc1Br,-0.435% (inactive)
17,COc1cc(NC(=S)N2CCCC(C)C2)c(OC)cc1Cl (configuration not stated),0.265% (inactive)
18,O=S(=O)(NN=C1CCCCCCC1)c1ccc(Br)cc1,0.285% (inactive)
19,NNC(=O)c1cccc(COCC(F)(F)C(F)F)c1,-2.64% (inactive)

row,Compound,inhibition
1,CCOC(=O)c1sc2nc(C)nc(SCC(N)=O)c2c1C,-0.32% (inactive)
2,COC(=O)C(C)C1Sc2ccccc2NC1=O (configuration not stated),0.652% (inactive)
3,O=C(NCc1cccnc1)c1cc(C2CCCN(C(=O)CCCc3ccccc3)C2)on1 (configuration not stated),-0.488% (inactive)
4,CC(C)(C)S(=O)(=O)c1ccccc1-c1noc(-c2ccccc2)c1C(N)=O,-0.802% (inactive)
5,O=C(COc1ccc([N+](=O)[O-])cc1)Nc1ccc(N2CCCC2)cc1,59.1% (active)
6,CCOc1cc2[nH]c(=S)n(Cc3ccc(C(=O)N4CCN(C)CC4)cc3)c(=O)c2cc1OCC,1.07% (inactive)
7,c1ccc(-c2cc(N3CCCCC3)c3ccccc3n2)cc1,67.2% (active)
8,NS(=O)(=O)c1ccc(NC(=S)NNC(=O)c2cccs2)cc1,-0.673% (inactive)
9,C/C(=N\Nc1ccc(S(N)(=O)=O)cc1[N+](=O)[O-])c1cccs1,57.1% (active)
10,O=C(CCN1C(=O)[C@@H]2Cc3ccccc3CN2C1=O)NCc1ccccc1,0.0399% (inactive)
11,O=C(COc1ccc(Cl)cc1Cl)NCCCNC(=O)c1cnccn1,-0.724% (inactive)
12,O=C(COc1ccc(/C=N/NC(=O)c2ccc(O)cc2)cc1)Nc1ccc([N+](=O)[O-])cc1,71.4% (active)
13,COc1ccccc1C(CNC(=O)c1cccc(NS(=O)(=O)c2ccc(Br)cc2)c1)N(C)C (configuration not stated),-1.5% (inactive)
14,COc1ccc(NC(=O)CN2C(=O)CSC2=O)cc1,-1.92% (inactive)
15,COC(=O)CN1C(C)=Nc2ccc(Br)cc2C1c1ccccc1 (configuration not stated),-0.193% (inactive)
16,Cn1c(=O)cc(OCC(=O)N2CCN(c3ccccc3F)CC2)c2ccccc21,-0.233% (inactive)
17,CCOc1ccccc1NC(=O)C1CCCN(C(=O)Nc2ccccc2)C1 (configuration not stated),-1.09% (inactive)
18,CC(NC(=S)NNS(=O)(=O)c1ccc(C(C)(C)C)cc1)c1ccccc1 (configuration not stated),2.08% (inactive)
19,O=C(c1cc(-c2ccco2)nc2ccccc12)N(Cc1nnc(-c2ccc(Cl)cc2)o1)C1CC1,3% (inactive)
